In ChEMBL document CHEMBL4513216, “Probing the Open Global Health Chemical Diversity Library for Multistage-Active Starting Points for Next-Generation Antimalarials” (ACS Infect Dis, 2020) one finds cytotoxicity data, which are given here for 39 compounds.

Structures are written as SMILES.

The data set is described as follows: Toxicity liver stage against HepG2, at 10uM. It counts as cell-based. Further details: test concentration 10 uM, cell line HepG2-A16-CD81EGFP. To be noted: human, HepG2-A16-CD81EGFP cells; read-out: INHIBITION
In a few lines:
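Uninfected HepG2-A16-CD81EGFP cells, 3 × 10^3 per well, 1536-well, plated on prespotted compound at 10 μM final, parasite-free screening media added to match infected plates; puromycin 10 μM positive, DMSO 0.5% negative; run in parallel with 48 h PbLuc assay at 37 °C, 5% CO2; viability by CellTiter-Glo luminescence, normalized to controls.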
Take `Cn1ncc2c1CCCC2NCc1cccc(F)c1` (centres undefined): the cytotoxicity at 10 µM was -15.6%.

On to `Cc1cn2c(CN(C)C(=O)c3cccnc3O)c(C)nc2s1`, for which the cytotoxicity at 10 µM is -8.59%.

For the compound `Cc1cn[nH]c1C1COCCN1Cc1cscn1` (centres undefined), the cytotoxicity at 10 µM was found to be 2.67%.

Take `CN(C)C(=O)c1ccc(C2CCCN2C(=O)CCC2=NNC(=O)CC2)s1` (centres undefined): the cytotoxicity at 10 µM is 9.19%.

Regarding `COCCc1noc(CNC2CCCC(C)(C)C2)n1` (centres undefined), the cytotoxicity at 10 µM was -0.475%.

For the compound `CCN1CC(C(=O)NCc2ccnc(-n3cccn3)c2)CC1=O` (centres undefined), the cytotoxicity at 10 µM was -9.3%.

Turning to `O=C(CN1CCC(N2CCNC2=O)CC1)NCC(F)(F)F`, the cytotoxicity at 10 µM was -3.35%.

With `Brc1ccc(C2(CNCc3cc[nH]c3)CCOCC2)cc1`, the cytotoxicity at 10 µM turned out to be 9.17%.

In the case of `CC(NC(=O)c1cccs1)C(=O)NCc1cccnc1N1CCCCC1` (centres undefined), the cytotoxicity at 10 µM is -8.57%.

For `O=S(=O)(Cc1ccccc1F)NCCN1CCOCC1`, the cytotoxicity at 10 µM stood at 24.8%.

For `CN(C)Cc1ccc(C(N)=O)cc1NC(=O)c1cccc(C#N)c1`, the cytotoxicity at 10 µM was found to be 1.12%.

With `Cn1ccc2ccc(C(=O)N3CCN(C(=O)N4CCOCC4)CC3)cc21`, the cytotoxicity at 10 µM was -21.1%.

On to `COc1c(-c2ccc(O)cc2)oc2cc(O)cc(O)c2c1=O` [ISOKAEMPFERIDE], for which the cytotoxicity at 10 µM came to 7.8%.

For `Cc1cc(C)c(CNC(=O)NCC2Cc3ccccc32)c(=O)[nH]1` (centres undefined), the cytotoxicity at 10 µM is -3.78%.

Turning to `O=C(NC1CCN(CC2CC2)C1)c1ccc(N2CCC(O)CC2)cc1` (centres undefined), the cytotoxicity at 10 µM is -11.8%.

Consider `CC(C)n1cc(-c2nc3cc(S(=O)(=O)N4CCCC4)ccc3n2C)cn1`, for which the cytotoxicity at 10 µM was determined as 1.12%.

In the case of `CCOc1ccc(N(C)Cc2nnc(C)o2)cc1`, the cytotoxicity at 10 µM is 9.46%.

Consider `Fc1cnc(N2CCCC3(COCCN(c4nccs4)C3)C2)nc1` (centres undefined), for which the cytotoxicity at 10 µM was found to be 1.43%.

In the case of `CC(C)c1cc(C(=O)NCCN2CCOCC2)nc(N2CCCC2)n1`, the cytotoxicity at 10 µM is 8.82%.

With `Cn1cc(C2SCC(=O)Nc3c2cnn3C(C)(C)C)cn1` (centres undefined), the cytotoxicity at 10 µM was -6.24%.

In the case of `CO[C@@H]1CN(Cc2scnc2C)[C@@H]2CCCO[C@@H]21`, the cytotoxicity at 10 µM was -6.34%.

Turning to `CC(C1CCN(Cc2cnn(C)c2C2CC2)CC1)N1CCCC1` (centres undefined), the cytotoxicity at 10 µM is 6.29%.

As for `CC(NC(=O)CCC(C)(C)C)C(=O)Nc1ccc(-n2cncn2)cc1` (centres undefined), the cytotoxicity at 10 µM was -3.46%.

Consider `CCS(=O)(=O)c1ccc2oc([C@H]3CCN(CC4CCCCC4)C3)nc2c1`, for which the cytotoxicity at 10 µM amounted to 41%.

Consider `Cc1ccnn1CCCNC(=O)C1CCN(S(C)(=O)=O)CC1`, for which the cytotoxicity at 10 µM turned out to be 3.63%.

Turning to `COc1ccc(CN2CCO[C@H]3CN(C4CCC4)CC[C@H]3C2=O)cc1`, the cytotoxicity at 10 µM was -148%.

For the compound `Cc1nnc(C(NS(=O)(=O)c2cc(C)c(F)cc2F)C(C)C)[nH]1` (centres undefined), the cytotoxicity at 10 µM was -6.04%.

Take `Cc1c[nH]c(C2COCCN2C(=O)c2n[nH]c(=O)c3ccccc23)n1` (centres undefined): the cytotoxicity at 10 µM was -0.555%.

With `Cc1nc(N2CCOCC2)nc2c1COCC21CCN(CC(C)C)C1` (centres undefined), the cytotoxicity at 10 µM is -128%.

`CC(C)NC(=O)Nc1ccc(CS(=O)(=O)C(C)(C)C)cc1`: the cytotoxicity at 10 µM is -1.97%.

Turning to `Cc1ccc(NC2CCN(C(=O)c3ccc(C#N)cc3)CC2)nn1`, the cytotoxicity at 10 µM was -4.28%.

On to `Cc1nc(N(C)C)nc(NCCc2c[nH]cn2)c1C`, for which the cytotoxicity at 10 µM stood at 3.12%.

With `Cc1c(C(=O)NC2CCCOc3cc(Cl)ccc32)cnn1C` (centres undefined), the cytotoxicity at 10 µM is -0.572%.

With `CCS(=O)(=O)N1CCCC2(CCCN2C(=O)c2cscn2)C1` (centres undefined), the cytotoxicity at 10 µM was 8.25%.

Turning to `COCCNc1cc(-c2cccc(C(=O)O)c2C)c2cc[nH]c2n1`, the cytotoxicity at 10 µM is -3.85%.

In the case of `Cc1ccc(C(=O)Nc2cc(F)ccc2OCC2CCCO2)cn1` (centres undefined), the cytotoxicity at 10 µM came out at 0.207%.

Consider `Cc1cnn(CC(C)Nc2nc3ccccc3o2)c1` (centres undefined), for which the cytotoxicity at 10 µM is -9.49%.

Turning to `COc1ccc2c(c1)c(-c1nc(C)ncc1CN)cn2C`, the cytotoxicity at 10 µM was 21.7%.

`Cc1cccc(-c2noc(CN3CCn4c(nnc4C4CC4)C3)n2)c1`: the cytotoxicity at 10 µM is -9.03%.
